Experimental findings from ChEMBL document CHEMBL4330069, “Boosting the efficacy of anti-MRSA β-lactam antibiotics via an easily accessible, non-cytotoxic and orally bioavailable FtsZ inhibitor” (Eur J Med Chem, 2019) are described below.

In brackets after ≈: the same amount, converted by molar mass. A value given as a limit tells only on which side of the number the result lay.

Experiment [1] is described as follows: Selective index, ratio of IC50 for mouse L929 cells to MIC for Staphylococcus aureus ATCC 29213. A digest of the protocol:
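Selectivity index calculated as L929 IC50 (μM) divided by S. aureus MIC (μM).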

Experiment [2] concerns Staphylococcus aureus. Put plainly: Antibacterial activity against Staphylococcus aureus ATCC 29213 by broth microdilution assay. The class given is functional. In short, it runs like this: (§1)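 Broth microdilution per CLSI guidelines; compounds dissolved in DMSO; single agents tested; growth inhibition read by eye; run in duplicate (table footnote states at least triplicates).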

The subject of another experiment is Escherichia coli. Put plainly: Antibacterial activity against Escherichia coli ATCC 25922 by broth microdilution assay. Type of experiment: functional. A digest of the protocol:
as §1
In general terms: Dilution methods test growth across graded concentrations, often in twofold steps.

A further experiment has as its system L929. The experiment is described as follows: Cytotoxicity against mouse L929 cells by MTS assay. Type of experiment: cell-based. In short, it runs like this:
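MTS assay on L929 mouse fibroblasts; IC50 reported as the average of three independent measurements.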
In general terms: Formazan colour is commonly taken as a measure of viable cells.

Experiment [3] deals with Staphylococcus aureus. The experiment is described as follows: Antibacterial activity against multidrug-resistant Staphylococcus aureus isolate 3267 by broth microdilution assay. Type of experiment: functional. A digest of the protocol: (§2)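 Broth microdilution MIC per CLSI guidelines against clinical MRSA isolates, for β-lactams and test compound alone and in combination. Compounds were dissolved in DMSO. Growth was read by eye, in duplicate. FIC index = FIC(compound) + FIC(drug); synergy defined as FIC index ≤0.5.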

Experiment [4] relates to Staphylococcus aureus. Put plainly: Antibacterial activity against multidrug-resistant Staphylococcus aureus isolate 2973 by broth microdilution assay. Type of experiment: functional. In short, it runs like this: as §2
Experiment [5] relates to Staphylococcus aureus. Put plainly: Antibacterial activity against multidrug-resistant Staphylococcus aureus isolate 256 by broth microdilution assay. Type of experiment: functional. A digest of the protocol: as §2
Experiment [6] deals with Staphylococcus aureus. The experiment is described as follows: Antibacterial activity against multidrug-resistant Staphylococcus aureus isolate 1344 by broth microdilution assay. Type of experiment: functional. In short, it runs like this: as §2
For experiment [7], the system named is Staphylococcus aureus. The experiment is described as follows: Antibacterial activity against multidrug-resistant Staphylococcus aureus isolate 2901 by broth microdilution assay. The class given is functional. A digest of the protocol: as §2
Experiment [8] deals with Staphylococcus aureus. Put plainly: Antibacterial activity against multidrug-resistant Staphylococcus aureus isolate 200 by broth microdilution assay. The class given is functional. In short, it runs like this: as §2
Experiment [9] has as its system Staphylococcus aureus. Put plainly: Antibacterial activity against multidrug-resistant Staphylococcus aureus isolate 1402 by broth microdilution assay. The class given is functional. A digest of the protocol: as §2
For experiment [10], the system named is Staphylococcus aureus. The experiment is described as follows: Antibacterial activity against multidrug-resistant Staphylococcus aureus isolate 3580 by broth microdilution assay. The class given is functional. In short, it runs like this:
as §2

The test system of experiment [11] is Staphylococcus aureus. Put plainly: Antibacterial activity against multidrug-resistant Staphylococcus aureus isolate 254 by broth microdilution assay. The class given is functional. A digest of the protocol:
as §2

Experiment [12] relates to Staphylococcus aureus. The experiment is described as follows: Antibacterial activity against multidrug-resistant Staphylococcus aureus isolate 85 by broth microdilution assay. Type of experiment: functional. A digest of the protocol:
as §2

Experiment [13] concerns Staphylococcus aureus. The experiment is described as follows: Antibacterial activity against multidrug-resistant Staphylococcus aureus isolate 2224 by broth microdilution assay. Type of experiment: functional. In short, it runs like this: as §2
The test system of experiment [14] is Staphylococcus aureus. Put plainly: Antibacterial activity against multidrug-resistant Staphylococcus aureus isolate 1717 by broth microdilution assay. Type of experiment: functional. In short, it runs like this:
as §2

Experiment [15] deals with Staphylococcus aureus. Put plainly: Antibacterial activity against multidrug-resistant Staphylococcus aureus isolate 3332 by broth microdilution assay. The class given is functional. In short, it runs like this: as §2
For experiment [16], the system named is Staphylococcus aureus. The experiment is described as follows: Antibacterial activity against multidrug-resistant Staphylococcus aureus isolate 2516 by broth microdilution assay. Type of experiment: functional. A digest of the protocol: as §2
Experiment [17] deals with Staphylococcus aureus. The experiment is described as follows: Antibacterial activity against multidrug-resistant Staphylococcus aureus isolate 231 by broth microdilution assay. The class given is functional. A digest of the protocol: as §2
Experiment [18] relates to Staphylococcus aureus. The experiment is described as follows: Antibacterial activity against multidrug-resistant Staphylococcus aureus isolate 2728 by broth microdilution assay. Type of experiment: functional. In short, it runs like this: as §2
The subject of experiment [19] is Staphylococcus aureus. The experiment is described as follows: Antibacterial activity against multidrug-resistant Staphylococcus aureus isolate 2490 by broth microdilution assay. Type of experiment: functional. A digest of the protocol:
as §2

The test system of experiment [20] is Staphylococcus aureus. Put plainly: Antibacterial activity against multidrug-resistant Staphylococcus aureus isolate 3589 by broth microdilution assay. Type of experiment: functional. In short, it runs like this:
as §2

Experiment [21] relates to Staphylococcus aureus. The experiment is described as follows: Antibacterial activity against multidrug-resistant Staphylococcus aureus isolate 3411 by broth microdilution assay. The class given is functional. A digest of the protocol:
as §2

Experiment [22] deals with Staphylococcus aureus. The experiment is described as follows: Antibacterial activity against multidrug-resistant Staphylococcus aureus isolate 1136 by broth microdilution assay. The class given is functional. A digest of the protocol:
as §2

In experiment [23] the test system is Staphylococcus aureus. Put plainly: Antibacterial activity against multidrug-resistant Staphylococcus aureus isolate 757 by broth microdilution assay. Type of experiment: functional. A digest of the protocol: as §2
For experiment [24], the system named is Staphylococcus aureus. The experiment is described as follows: Antibacterial activity against multidrug-resistant Staphylococcus aureus isolate 417 by broth microdilution assay. Type of experiment: functional. A digest of the protocol: as §2
For experiment [25], the system named is Staphylococcus aureus. Put plainly: Antibacterial activity against multidrug-resistant Staphylococcus aureus isolate 774 by broth microdilution assay. The class given is functional. In short, it runs like this: as §2
Experiment [26] relates to Staphylococcus aureus. The experiment is described as follows: Antibacterial activity against multidrug-resistant Staphylococcus aureus isolate 358 by broth microdilution assay. The class given is functional. In short, it runs like this:
as §2

The test system of experiment [27] is Staphylococcus aureus. Put plainly: Antibacterial activity against multidrug-resistant Staphylococcus aureus isolate 2895 by broth microdilution assay. Type of experiment: functional. In short, it runs like this:
as §2

Experiment [28] has as its system Staphylococcus aureus. The experiment is described as follows: Antibacterial activity against multidrug-resistant Staphylococcus aureus isolate 1749 by broth microdilution assay. The class given is functional. In short, it runs like this:
as §2

Experiment [29] relates to Staphylococcus aureus. The experiment is described as follows: Antibacterial activity against multidrug-resistant Staphylococcus aureus isolate 1449 by broth microdilution assay. Type of experiment: functional. In short, it runs like this:
as §2

In experiment [30] the test system is Staphylococcus aureus. Put plainly: Antibacterial activity against multidrug-resistant Staphylococcus aureus isolate 2919 by broth microdilution assay. The class given is functional. A digest of the protocol:
as §2

As a reminder, the MIC is the lowest concentration found to suppress growth. A high value points to a less susceptible organism. Usually IC50 stands for the point on the concentration scale where inhibition reaches its midpoint. A low value points to inhibition by little substance. Regarding `CCCCCCCCCNc1ccc(F)c(/C(N)=N/O)c1F`, the “Selectivity Index” value in experiment [1] is recorded as over 2. Moreover, the MIC with Staphylococcus aureus [2] was 50 µM (≈ 15.7 µg/mL); in the experiment with Escherichia coli it was over 64 µg/mL. The compound further came in with a concentration for half-maximal inhibition (IC50) in the experiment with L929 of over 100 µM.
In the case of `CCCCCC/C=C\CNc1ccc(F)c(C(N)=O)c1F`, in [1], the “Selectivity Index” value was 4. Also, the MIC in the experiment with Staphylococcus aureus [2] is 25 µM (≈ 7.41 µg/mL); with Escherichia coli, over 64 µg/mL. The midpoint of inhibition in the experiment on L929, the IC50, lay at 99 µM.
In the case of `CCCCCCCCCN(C)c1ccc(F)c(/C(N)=N/O)c1F`, in [1], the “Selectivity Index” value is over 8. The values for the MIC against Staphylococcus aureus [2] and in the experiment on Escherichia coli were 13 µM (≈ 4.26 µg/mL) and over 64 µg/mL, respectively. Also, the IC50 in the experiment with L929 is over 100 µM.
Regarding `C[C@@H](O)[C@H]1C(=O)N2C(C(=O)O)=C(S[C@@H]3CN[C@H](C(=O)N(C)C)C3)[C@H](C)[C@H]12` [MEROPENEM], the MIC stood at 2 µg/mL (≈ 5.22 µM) against Staphylococcus aureus [3]; 1 µg/mL (≈ 2.61 µM) in the experiment on Staphylococcus aureus [4]; 2 µg/mL (≈ 5.22 µM) against Staphylococcus aureus [5]; 16 µg/mL (≈ 41.7 µM) against Staphylococcus aureus [6]; 1 µg/mL (≈ 2.61 µM) against Staphylococcus aureus [7]; 1 µg/mL (≈ 2.61 µM) in the experiment with Staphylococcus aureus [8]. Moreover, the minimum inhibitory concentration (MIC) is 1 µg/mL (≈ 2.61 µM) with Staphylococcus aureus [9]; 8 µg/mL (≈ 20.9 µM) in the experiment on Staphylococcus aureus [10]; 8 µg/mL (≈ 20.9 µM) in the experiment on Staphylococcus aureus [11]; 2 µg/mL (≈ 5.22 µM) against Staphylococcus aureus [12]; 2 µg/mL (≈ 5.22 µM) in the experiment with Staphylococcus aureus [13]; 1 µg/mL (≈ 2.61 µM) against Staphylococcus aureus [14]. Also, the MIC stood at 2 µg/mL (≈ 5.22 µM) against Staphylococcus aureus [15]; 16 µg/mL (≈ 41.7 µM) in the experiment with Staphylococcus aureus [16]; 32 µg/mL (≈ 83.4 µM) in the experiment with Staphylococcus aureus [17]; 2 µg/mL (≈ 5.22 µM) against Staphylococcus aureus [18]; 2 µg/mL (≈ 5.22 µM) in the experiment with Staphylococcus aureus [19]; 4 µg/mL (≈ 10.4 µM) in the experiment with Staphylococcus aureus [20]. Besides, the minimal inhibitory concentration (MIC) in the experiment on Staphylococcus aureus [21] stood at 4 µg/mL (≈ 10.4 µM); in the experiment with Staphylococcus aureus [22], 2 µg/mL (≈ 5.22 µM); in the experiment on Staphylococcus aureus [23] it was 4 µg/mL (≈ 10.4 µM); with Staphylococcus aureus [24], 64 µg/mL (≈ 167 µM); in the experiment with Staphylococcus aureus [25] it was 32 µg/mL (≈ 83.4 µM); in the experiment with Staphylococcus aureus [26], 0.13 µg/mL (≈ 0.339 µM). Moreover, the minimal inhibitory concentration (MIC) with Staphylococcus aureus [27] was 1 µg/mL (≈ 2.61 µM); in the experiment on Staphylococcus aureus [28], 0.5 µg/mL (≈ 1.3 µM); against Staphylococcus aureus [29] it was 0.13 µg/mL (≈ 0.339 µM); in the experiment with Staphylococcus aureus [30], 1 µg/mL (≈ 2.61 µM).
In the case of `CCCCCCCCN(C)c1ccc(F)c(C(N)=O)c1F`, the “Selectivity Index” value in experiment [1] stood at 7. The MIC against Staphylococcus aureus [2] is 13 µM (≈ 3.88 µg/mL); in the experiment with Escherichia coli, over 64 µg/mL. The IC50 in the experiment with L929 was 92 µM.
Turning to `CCCCCCCCCN(C)c1ccc(F)c(C(N)=O)c1F`, the “Selectivity Index” value in experiment [1] was determined as 19. Also, the minimal inhibitory concentration (MIC) against Staphylococcus aureus [2] is 3.1 µM (≈ 0.968 µg/mL); against Escherichia coli, over 64 µg/mL. For the same compound, the IC50 in the experiment with L929 was 60 µM.
The corresponding values for `CCCCCCCCCN(C)c1ccc(F)c(C(=N)N)c1F` are over 2, 50 µM (≈ 15.6 µg/mL), over 64 µg/mL and over 100 µM.
The corresponding values for `CCCCCCCC(C)Nc1ccc(F)c(C(N)=O)c1F` (stereo not given) are over 8, 13 µM (≈ 3.88 µg/mL), over 64 µg/mL and over 100 µM.
With `CCCCCCCCCNc1ccc(F)c(-c2nnn[nH]2)c1F`, the “Selectivity Index” value in experiment [1] is reported as over 2. Further, the figures for the MIC in the experiment on Staphylococcus aureus [2] and with Escherichia coli were 50 µM (≈ 16.2 µg/mL) and over 64 µg/mL, respectively. Also, the IC50 in the experiment with L929 was over 100 µM.
